Source: ChEMBL document CHEMBL3608245, “Boronic acid-containing aminopyridine- and aminopyrimidinecarboxamide CXCR1/2 antagonists: Optimization of aqueous solubility and oral bioavailability” (Bioorg Med Chem Lett, 2015)
≈ marks a conversion by molar mass, not a printed value. Calls of active or inactive are those of the source. The calls are words filed in the database; no cut-off is given here.

How the values were obtained:
[1] = target: T1, C-X-C chemokine receptor type 2 (Homo sapiens, UniProt P25025); test: Antagonist activity at CXCR2 (unknown origin) transfected in RBL cells assessed as inhibition of IL-8-mediated intracellular calcium release preincubated for 30 mins followed by IL-8 addition by FLUO-4AM-based fluorescent microplate reader analysis; type: functional, cell-based
T1 sequence (P25025 whole entry): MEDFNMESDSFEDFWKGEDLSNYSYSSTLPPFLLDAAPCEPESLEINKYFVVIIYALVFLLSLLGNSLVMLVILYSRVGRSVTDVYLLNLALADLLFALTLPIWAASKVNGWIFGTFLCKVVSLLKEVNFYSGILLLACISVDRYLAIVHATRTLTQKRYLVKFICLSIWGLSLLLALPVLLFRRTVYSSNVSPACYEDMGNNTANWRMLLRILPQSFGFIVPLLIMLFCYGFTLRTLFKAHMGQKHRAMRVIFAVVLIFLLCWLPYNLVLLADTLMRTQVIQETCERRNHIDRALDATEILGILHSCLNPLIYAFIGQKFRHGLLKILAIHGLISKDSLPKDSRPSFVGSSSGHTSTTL

[2] = target: T2, C-X-C chemokine receptor type 1 (Homo sapiens, UniProt P25024); test: Antagonist activity at CXCR1 (unknown origin) transfected in RBL cells assessed as inhibition of IL-8-mediated intracellular calcium release preincubated for 30 mins followed by IL-8 addition by FLUO-4AM-based fluorescent microplate reader analysis; type: functional, cell-based
T2 sequence (P25024 whole entry): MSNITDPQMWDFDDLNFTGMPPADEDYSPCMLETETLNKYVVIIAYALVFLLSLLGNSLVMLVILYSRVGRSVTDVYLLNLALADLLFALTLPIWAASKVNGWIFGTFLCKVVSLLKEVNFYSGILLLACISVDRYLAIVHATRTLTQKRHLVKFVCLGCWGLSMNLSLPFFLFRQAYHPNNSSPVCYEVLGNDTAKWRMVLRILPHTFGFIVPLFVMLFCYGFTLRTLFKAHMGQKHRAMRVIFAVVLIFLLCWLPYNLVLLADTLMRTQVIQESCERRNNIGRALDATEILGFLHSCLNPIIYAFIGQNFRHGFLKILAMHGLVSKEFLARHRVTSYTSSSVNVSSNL
In short: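 RBL cells stably expressing CXCR1 were preincubated 30 min with compound, then stimulated with IL8. Intracellular calcium release read by FLUO-4AM fluorescence on a microplate reader. IC50 from triplicate experiments, mean ± SE.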

Plasma = test: Metabolic stability in rat plasma; type: ADME, cell-free
[3] = Metabolic stability in human plasma assessed as compound remaining at 1 uM measured at 1 hr by LC-MS/MS analysis; type: ADME, cell-free; conditions: read-out: Stability
In short: (§1)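 Compound at 1 µM was incubated in human plasma at 37°C for up to 24 h. Samples were taken at 0, 1, 4 and 24 h and analysed by LC-MS/MS, with results reported as % remaining.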

[4] = Oral bioavailability in rat at 1 mg/kg by LC-MS/MS analysis; type: ADME, organism-based; conditions: in vivo
In short: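 Rats were dosed at 1 mg/kg both intravenously (vehicle dimethylacetamide/PEG400/0.9% saline 40:40:20) and by oral gavage (vehicle 0.1 N HCl or Labrasol, depending on compound). Plasma levels were measured by LC-MS/MS against a calibration curve of compound spiked into rat plasma, run alongside the samples. Oral and IV AUC are reported in μmol·hr/L.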

Rattus norvegicus [5] = test: AUC in rat at 1 mg/kg, po by LC-MS/MS analysis; type: ADME, organism-based; conditions: in vivo
[6] = Solubility of the compound in 0.1 N HCl; type: physicochemical; conditions: buffer
[7] = Metabolic stability in human plasma assessed as compound remaining at 1 uM measured at 4 hrs by LC-MS/MS analysis; type: ADME, cell-free; conditions: read-out: Stability; in short: as §1
[8] = Metabolic stability in human plasma assessed as compound remaining at 1 uM measured at 24 hrs by LC-MS/MS analysis; type: ADME, cell-free; conditions: read-out: Stability; in short: as §1
[9] = target: T3, Interleukin-8 receptors, CXCR1/CXCR2 (Homo sapiens, UniProt P25025+P25024); test: Antagonist activity at CXCR1/CXCR2 in isolated human PMN assessed as inhibition of IL-8-mediated intracellular calcium flux; type: functional, cell-based
T3 sequence (P25025 whole entry): T1 sequence (P25025 whole entry)
T3 sequence (P25024 whole entry): T2 sequence (P25024 whole entry)
In short: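 Isolated human neutrophils (PMNs); inhibition of calcium flux with IL8 as agonist; IC50 reported as mean ± SE from triplicate experiments.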

Rattus norvegicus [10] = test: Antiinflammatory activity in Sprague-Dawley rat ozone model of pulmonary inflammation assessed as reduction in neutrophil influx at 1 mg/kg, iv after 24 hrs by Wright-Giemsa staining assay; type: functional, organism-based
In short: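 Sprague-Dawley rats, n = 4 per cohort, received a single iv dose at t = 0 in DMA/PEG400/0.9% saline (40:40:20). Vehicle groups were kept in air (negative) or 1 ppm ozone (positive), and treated groups in ozone, each for 4 h. At 24 h the rats were sacrificed and BALF was collected. Cells were spun down, Wright-Giemsa stained and neutrophils counted.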

Rattus norvegicus [11] = test: AUC in rat at 1 mg/kg, iv by LC-MS/MS analysis; type: ADME, organism-based; conditions: in vivo
In short: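 Rats dosed intravenously at 1 mg/kg in DPS vehicle (dimethylacetamide/PEG400/0.9% saline 40:40:20). Plasma concentrations measured by LC-MS/MS against a calibration curve of test compound spiked in rat plasma, run alongside the samples; AUC given in μmol·hr/L.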

SMILES | IC50 [1] | IC50 [2] | further results
O=C(Nc1ccc(F)cc1)c1ccc(NCc2cccc(B(O)O)c2)nc1 | 0.733 µM | 0.611 µM | 
O=C(Nc1ccc(F)cc1)c1cnc(N(Cc2ccccc2)Cc2ccc(B(O)O)cn2)nc1 | 0.004 µM | 0.007 µM | Stability (Plasma): Stable; remaining at 1 h, 1 µM [3]: 90%; bioavailability [4]: 24%; AUC (Rattus norvegicus [5]): 1.15 µM·h; solubility [6]: 500 µg/mL (≈ 1090 µM); remaining at 4 h, 1 µM [7]: 71%; remaining at 24 h, 1 µM [8]: 62%; IC50 [9]: 0.185 µM; Activity (Rattus norvegicus [10]): Active; AUC (Rattus norvegicus [11]): 4.37 µM·h
O=C(Nc1ccc(F)cc1)c1ccc(NCc2ccccc2B(O)O)nc1 | > 5 µM | > 5 µM | 
CN(Cc1ccc(B(O)O)cn1)c1ccc(C(=O)Nc2ccc(F)cc2)cn1 | 0.081 µM | 1.7 µM | 
O=C(Nc1ccc(F)cc1)c1cnc(N(Cc2ccccn2)Cc2ccc(B(O)O)cn2)nc1 | 4.31 µM | 2.05 µM | 
CN(Cc1ccc(B(O)O)cc1)c1ccc(C(=O)Nc2ccc(F)cc2)cn1 | 1.1 µM | 1.4 µM | 
CN(Cc1ccccc1B(O)O)c1ncc(C(=O)Nc2ccc(F)cc2)cn1 | > 5 µM | > 5 µM | 
O=C(Nc1ccc(F)cc1)c1ccc(N(Cc2ccccc2)Cc2ccc(B(O)O)cn2)nc1 | 0.298 µM | 0.326 µM | 
CN(Cc1ccccc1B(O)O)c1ccc(C(=O)Nc2ccc(F)cc2)cn1 | > 5 µM | > 5 µM | 
O=C(Nc1ccc(F)cc1)c1ccc(NCc2ccc(B(O)O)cc2)nc1 | 2.2 µM | 4.3 µM | 
O=C(Nc1ccc(F)cc1)c1ccc(SCc2cc(OC(F)(F)F)ccc2B(O)O)nc1 |  |  | Stability (Plasma): Stable; remaining at 1 h, 1 µM [3]: 62%; AUC (Rattus norvegicus [5]; BLD = below limit of detection): BLD; solubility [6]: Insoluble; remaining at 4 h, 1 µM [7]: 34%; remaining at 24 h, 1 µM [8]: 2%; Activity (Rattus norvegicus [10]): Active
O=C(Nc1ccc(F)cc1)c1cnc(NCc2cccc(B(O)O)c2)nc1 | 0.918 µM | 1.34 µM | 
O=C(Nc1ccc(F)cc1)c1ccc(N(Cc2ccc(B(O)O)cn2)Cc2ccco2)nc1 | 0.021 µM | 0.0033 µM | 
NCCN(Cc1ccc(B(O)O)cn1)c1ncc(C(=O)Nc2ccc(F)cc2)cn1 | > 5 µM | > 5 µM | 
O=C(Nc1ccc(F)cc1)c1cnc(NCc2ccc(B(O)O)cc2)nc1 | 2.6 µM | 1.7 µM | 
CN(Cc1cccc(B(O)O)c1)c1ncc(C(=O)Nc2ccc(F)cc2)cn1 | 2.5 µM | 2.5 µM | 
CN(Cc1ccc(B(O)O)cc1)c1ncc(C(=O)Nc2ccc(F)cc2)cn1 | 0.121 µM | 0.681 µM | 
O=C(Nc1ccc(F)cc1)c1cnc(N(Cc2ccc(B(O)O)cn2)Cc2ccco2)nc1 | 0.655 µM | 0.444 µM | 
CN(Cc1ccc(B(O)O)cn1)c1ncc(C(=O)Nc2ccc(F)cc2)cn1 | 0.933 µM | 1.7 µM | 
O=C(Nc1ccc(F)cc1)c1ccc(N(Cc2ccccn2)Cc2ccc(B(O)O)cn2)nc1 | 4.85 µM | > 5 µM | 
O=C(Nc1ccc(F)cc1)c1ccc(N(Cc2ccc(B(O)O)cn2)CC2CCOCC2)nc1 | 2.3 µM | > 5 µM | 
O=C(O)CN(Cc1ccc(B(O)O)cn1)c1ncc(C(=O)Nc2ccc(F)cc2)cn1 | > 5 µM | > 5 µM | 
CN(Cc1cccc(B(O)O)c1)c1ccc(C(=O)Nc2ccc(F)cc2)cn1 | 0.41 µM | 4.1 µM | 
